Laboratory results reported in ChEMBL document CHEMBL3872265, “Structure-activity relationship of the inhibitory effects of flavonoids on nitric oxide production in RAW264.7 cells” (Bioorg Med Chem, 2017).

Legend:
[1] = system: RAW264.7; test: Inhibition of LPS/INF-gamma-stimulated nitric oxide production in mouse RAW264.7 cells measured after 16 hrs; assay type: functional, cell-based; conditions: RAW264.7, 16 h
Method in brief: (§1)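 RAW264.7 murine macrophages were co-stimulated with LPS (100 ng/mL) plus IFN-γ (0.33 ng/mL) in the presence of test compound. Nitrite released into the medium was quantified by the Griess method as a measure of NO. Cell viability was read in parallel with AlamarBlue reagent.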

[2] = system: Peritoneal macrophage; test: Inhibition of LPS-stimulated nitric oxide production in ddy mouse peritoneal macrophages measured after 20 hrs by Greiss method; assay type: functional
[3] = system: RAW264.7; test: Inhibition of LPS/INF-gamma-stimulated nitric oxide production in mouse RAW264.7 cells by Greiss method; assay type: functional, cell-based; method in brief: as §1
[4] = Cytotoxicity against LPS/INF-gamma-stimulated mouse RAW264.7 cells assessed as cell viability at 100 uM by alamar blue assay relative to control; assay type: toxicity; conditions: LPS/INF-gamma-stimulated RAW264.7 cells, read-out: Activity; method in brief: as §1
[5] = system: RAW264.7; test: Inhibition of LPS-stimulated nitric oxide production in mouse RAW264.7 cells by Greiss method; assay type: functional, cell-based
Method in brief: (§2)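 This variant stimulated RAW264.7 murine macrophages with LPS alone, without IFN-γ, in the presence of test compound. Released nitrite was measured by the Griess method to quantify NO production. Cell viability was assessed with AlamarBlue reagent.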

[6] = Cytotoxicity against LPS-stimulated mouse RAW264.7 cells assessed as cell viability at 100 uM by alamar blue assay relative to control; assay type: toxicity; conditions: LPS-stimulated RAW264.7 cells, read-out: Activity; method in brief: as §2

Row | SMILES | IC50 [1] | IC50 [2] | also measured
1 | O=c1cc(-c2ccc(O)cc2)oc2cc(O)ccc12 |  | 14 µM | 
2 | COc1cc(-c2cc(=O)c3c(O)cc(O)cc3o2)cc(O)c1OC |  |  | IC50 [3]: 18.2 µM; viability at 100 µM [4]: 96%; IC50 [5]: 6.9 µM; viability at 100 µM [6]: 106%
3 | COc1c(O)cc(-c2oc3cc(O)ccc3c(=O)c2O)cc1O | 14 µM |  | 
4 | COc1cc(-c2oc3cc(O)ccc3c(=O)c2O)cc(OC)c1O | 63 µM |  | 
5 | COc1c(O)cc(-c2cc(=O)c3c(O)cc(O)cc3o2)cc1O |  |  | IC50 [3]: 59.3 µM; viability at 100 µM [4]: 119%; IC50 [5]: 37 µM; viability at 100 µM [6]: 112%
6 | COc1cc([C@H]2Oc3cc(O)ccc3C(=O)[C@@H]2O)cc(OC)c1O | > 100 µM |  | 
7 | COc1ccc(-c2cc(=O)c3c(O)cc(O)cc3o2)cc1OC |  |  | IC50 [3]: 17 µM; viability at 100 µM [4]: 109%; IC50 [5]: 5 µM; viability at 100 µM [6]: 112%
8 | COc1ccc(-c2cc(=O)c3c(O)cc(O)cc3o2)cc1 [ACACETIN] |  |  | IC50 [3]: 53.7 µM; viability at 100 µM [4]: 115%; IC50 [5]: 27.7 µM; viability at 100 µM [6]: 99%
9 | COc1ccc(-c2cc(=O)c3c(O)cc(O)cc3o2)cc1O [DIOSMETIN] |  | 8.9 µM | IC50 [3]: 32.2 µM; IC50 [5]: 16.7 µM
10 | O=c1cc(-c2ccc(O)c(O)c2)oc2cc(O)cc(O)c12 [LUTEOLIN] |  | 20 µM | 
11 | COc1c(O)cc(-c2oc3cc(O)cc(O)c3c(=O)c2O)cc1O [MEARNSETIN] |  | 84 µM | 
12 | O=c1c(O)c(-c2cc(O)c(O)c(O)c2)oc2cc(O)cc(O)c12 [MYRICETIN] |  | 99 µM | 
13 | O=C1C[C@@H](c2ccc(O)cc2)Oc2cc(O)cc(O)c21 [NARINGENIN] | 60 µM |  | 
14 | O=c1c(O)c(-c2ccc(O)c(O)c2)oc2cc(O)cc(O)c12 [QUERCETIN] |  | 36 µM | 
15 | COc1cc(-c2cc(=O)c3c(O)cc(O)cc3o2)cc(OC)c1O [TRICIN] | 8 µM |  | 

More lines, main results first:

Row | IC50 [1] | IC50 [2] | SMILES | also measured
16 | 12 µM |  | O=C1C[C@@H](c2cc(O)cc(O)c2)Oc2cc(O)cc(O)c21 | 
17 |  | 26 µM | O=c1cc(-c2ccc(O)c(O)c2)oc2cc(O)ccc12 | 
18 | > 100 µM |  | COc1c(O)cc([C@H]2Oc3cc(O)ccc3C(=O)[C@@H]2O)cc1O | 
19 | > 100 µM |  | O=C1C[C@@H](c2cc(O)c(O)c(O)c2)Oc2cc(O)ccc21 | 
20 | > 100 µM |  | O=C1c2ccc(O)cc2O[C@H](c2cc(O)c(O)c(O)c2)[C@H]1O | 
21 | 14 µM | 7.7 µM | O=c1cc(-c2ccc(O)cc2)oc2cc(O)cc(O)c12 [APIGENIN] | 
22 | > 100 µM |  | O=C1c2c(O)cc(O)cc2O[C@H](c2ccc(O)cc2)[C@H]1O [DIHYDROKAEMPFEROL] | 
23 |  | > 100 µM | O=C1C[C@@H](c2ccc(O)c(O)c2)Oc2cc(O)cc(O)c21 [ERIODICTYOL] | 
24 | 15 µM | 29 µM | O=c1c(O)c(-c2ccc(O)cc2)oc2cc(O)cc(O)c12 [KAEMPFEROL] | IC50 [3]: 17 µM; viability at 100 µM [4]: 138%; IC50 [5]: 13.4 µM; viability at 100 µM [6]: 141%
25 |  | 85 µM | O=C1C[C@@H](c2ccc(O)cc2)Oc2cc(O)ccc21 [LIQUIRTIGENIN] | 
26 | 42 µM |  | O=c1c(O)c(-c2cc(O)c(O)c(O)c2)oc2cc(O)ccc12 [ROBINETIN] | 
27 |  | 25 µM | COc1ccc(-c2oc3cc(O)cc(O)c3c(=O)c2O)cc1O [TAMARIXETIN] | 
